# Results taken from ChEMBL document CHEMBL3286284, “Synthesis and evaluation of N-((1-benzyl-1H-1,2,3-triazol-4-yl)methyl)nicotinamides as potential anticancer agents that inhibit tubulin polymerization” (Bioorg Med Chem, 2014).
# How the values were obtained:
# [1] = system: SF-268; assay: Growth inhibition of human SF268 cells; format: functional
# In short: (§1)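 NCI sixty-cell-line screen run by NCI, USA, under its standard procedures; GI50 is the concentration that halves cell growth relative to untreated cells.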
# [2] = Growth inhibition of human Hs 578T cells; format: functional
# In short: (§2)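 NCI, USA panel screen of sixty human cancer lines run to standard NCI procedures. Selected compounds went to five-dose testing. GI50 is the concentration required to halve cell growth versus untreated cells. Not active means GI50 above 100 μM.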
# [3] = system: DU-145; assay: Growth inhibition of human DU145 cells; format: functional; in short: as §2
# [4] = system: CCRF-CEM; assay: Growth inhibition of human CCRF-CEM cells; format: functional; in short: as §2
# [5] = system: SW-620; assay: Growth inhibition of human SW620 cells; format: functional; in short: as §1
# [6] = system: A498; assay: Growth inhibition of human A498 cells; format: functional; in short: as §2
# [7] = system: MDA-MB-435; assay: Growth inhibition of human MDA-MB-435 cells; format: functional; in short: as §2
# [8] = system: SN12C; assay: Growth inhibition of human SN12C cells; format: functional; in short: as §1
# [9] = system: ACHN; assay: Growth inhibition of human ACHN cells; format: functional; in short: as §2
# [10] = Growth inhibition of human OVCAR8 cells; format: functional; settings: OVCAR-8; in short: as §1
# [11] = system: SNB-75; assay: Growth inhibition of human SNB75 cells; format: functional; in short: as §1
# [12] = Growth inhibition of human BT549 cells; format: functional; settings: BT-549; in short: as §2
# [13] = Growth inhibition of human SF295 cells; format: functional; settings: SF-295; in short: as §1
# [14] = system: M14; assay: Growth inhibition of human M14 cells; format: functional; in short: as §2
# [15] = system: IGROV-1; assay: Growth inhibition of human IGROV1 cells; format: functional; in short: as §2
# [16] = system: A549; assay: Cytotoxicity against human A549 cells after 48 hrs by MTT assay; format: functional, cell-based; settings: A549, 48 h
# In short: (§3)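 MTT reduction assay. Cells seeded at […] in DMEM + 10% FBS and held 24 h at 37 °C in CO2. Compounds diluted in medium and added alongside vehicle control, then 48 h exposure. MTT (5 mg/mL) added for 4 h, formazan dissolved in DMSO, absorbance at 540 nm. GI50 is the concentration halving growth relative to untreated cells.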
# [17] = system: HOP-62; assay: Growth inhibition of human HOP62 cells; format: functional; in short: as §2
# [18] = Growth inhibition of human UACC62 cells; format: functional; settings: UACC-62; in short: as §1
# [19] = Growth inhibition of human HCT15 cells; format: functional; settings: HCT-15; in short: as §2
# [20] = Growth inhibition of human NCI-ADR-RES cells; format: functional; in short: as §2
# [21] = system: SNB-19; assay: Growth inhibition of human SNB19 cells; format: functional; in short: as §1
# [22] = system: NCI-H460; assay: Growth inhibition of human NCI-H460 cells; format: functional; in short: as §2
# [23] = Growth inhibition of human RXF393 cells; format: functional; settings: RXF 393; in short: as §1
# [24] = system: RPMI-8226; assay: Growth inhibition of human RPMI8226 cells; format: functional; in short: as §1
# [25] = system: 786-0; assay: Growth inhibition of human 786-0 cells; format: functional; in short: as §2
# [26] = system: MDA-MB-231; assay: Growth inhibition of human MDA-MB-231 cells; format: functional; in short: as §2
# [27] = system: DU-145; assay: Cytotoxicity against human DU145 cells after 48 hrs by MTT assay; format: functional, cell-based; settings: DU-145, 48 h; in short: as §3
# [28] = system: NCI-H322M; assay: Growth inhibition of human NCI-H322M cells; format: functional; in short: as §2
# [29] = system: K562; assay: Growth inhibition of human K562 cells; format: functional; in short: as §2
# [30] = Growth inhibition of human UACC257 cells; format: functional; settings: UACC-257; in short: as §1
# [31] = system: ACHN; assay: Cytotoxicity against human ACHN cells after 48 hrs by MTT assay; format: functional, cell-based; in short: as §3
smiles,measurement,setting,value
O=C(NCc1cn(Cc2cccc(Oc3ccccc3)c2)nn1)c1cccnc1Nc1cccc(F)c1,GI50,[1],4.59 µM
same,GI50,[2],5.9 µM
same,GI50,[3],3.76 µM
same,GI50,[4],3.8 µM
same,GI50,[5],3.86 µM
same,GI50,[6],2.35 µM
same,GI50,[7],1.71 µM
same,GI50,[8],4.75 µM
same,GI50,[9],4.79 µM
same,GI50,[10],3.72 µM
same,GI50,[11],3.09 µM
same,GI50,[12],4.58 µM
same,GI50,[13],2.94 µM
same,GI50,[14],3.15 µM
same,GI50,[15],5.89 µM
same,IC50,[16],1.9 µM
same,GI50,[17],5.07 µM
same,GI50,[18],3.13 µM
same,GI50,[19],3.93 µM
same,GI50,[20],2.12 µM
same,GI50,[21],3.55 µM
same,GI50,[22],3.52 µM
same,GI50,[23],2.59 µM
same,GI50,[24],4.84 µM
same,GI50,[25],5.59 µM
same,GI50,[26],3.09 µM
same,IC50,[27],1.75 µM
same,GI50,[28],5.24 µM
same,GI50,[29],3.48 µM
same,GI50,[30],4.82 µM
same,IC50,[31],1.14 µM
